According to ChEMBL document CHEMBL1123318, “(S)-3-[(benzyloxy)methyl]morpholine hydrochloride: a nonstimulant appetite suppressant without conventional neurotransmitter releasing properties” (J Med Chem, 1986):

How the values were obtained:
Canis familiaris [1] = assay: Compound was evaluated for mean increase in food intake in dogs at 1 hour after oral administration at a dose 10 mg/kg; assay type: functional, Canis lupus familiaris
Summary of the method: (§1)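 Mature beagle dogs were trained to a daily 4-h feeding period with free access to meat. Groups of three received oral drug in soft gelatin capsules 1 h before feeding, and controls received empty capsules. All dogs got placebo on days 1–2, then drug or placebo on days 3–5. Leftover food was weighed at 1 and 2 h. Per-dog % change was taken against the days 1–2 mean, then averaged over days 3–5 and per group.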

Canis familiaris [2] = assay: Compound was evaluated for mean reduction in food intake in dogs at a dose 15 mg/kg at 2 hour after dosing for the last 3 days; assay type: functional, Canis lupus familiaris
Summary of the method: (§2)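 Chronic regime: three beagle dogs on a daily 4-h meat feeding period were given a daily oral dose for 3 weeks. Food intake was measured 2 h after dosing. The mean % reduction versus control intake was compared between the first 3 and the last 3 days of the test.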

Rattus norvegicus [3] = species on record: Rattus norvegicus; assay: Compound was found to have no effect on the release or uptake of dopamine at in rat brain synaptosomes; Inactive; assay type: functional
Canis familiaris [4] = assay: Compound was evaluated for mean reduction in food intake in dogs at 1 hour after dosing; assay type: functional, Canis lupus familiaris; summary of the method: as §1
Canis familiaris [5] = assay: Compound was evaluated for mean reduction in food in take in dogs at 2 hour after dosing; assay type: functional, Canis lupus familiaris; summary of the method: as §1
Canis familiaris [6] = assay: Compound was evaluated for mean reduction in food intake in dogs at a dose 15 mg/kg at 2 hour after dosing for the first 3 days; assay type: functional, Canis lupus familiaris; summary of the method: as §2
Rattus norvegicus [7] = species on record: Rattus norvegicus; assay: Compound was found to have no effect on the release or uptake of serotonin at in rat brain synaptosomes; Inactive; assay type: functional
Canis familiaris [8] = species on record: Canis familiaris; assay: Compound was evaluated for oral ED50 for appetite suppression in dogs.; assay type: functional; conditions: Canis lupus familiaris
Summary of the method: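 ED50 for the 1-h food intake effect: five pairs of trained beagle dogs were randomly allocated to oral 5, 10, 15 or 20 mg/kg or to an undosed placebo pair. Treatments ran on successive days in a Latin Square design, and food was weighed 1 h into the feeding period.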

Rattus norvegicus [9] = species on record: Rattus norvegicus; assay: Compound was found to have no effect on the release or uptake of noradrenaline at in rat brain synaptosomes; Inactive; assay type: functional
Canis familiaris [10] = assay: Compound was evaluated for mean increase in food intake in dogs after oral administration at a dose 3 mg/kg; assay type: functional, Canis lupus familiaris
Canis familiaris [11] = assay: Compound was evaluated for mean reduction in food intake in three dogs at a dose 3 mg/kg orally for 3 weeks at 2 hour after dosing for the first 3 days; assay type: functional, Canis lupus familiaris; conditions: route oral; summary of the method: as §2

`Cl.c1ccc(COC[C@@H]2COCCN2)cc1` gave an Increase (Canis familiaris [1]) of 13%.
With `Cl.c1ccc(COC[C@H]2COCCN2)cc1` the Reduction (Canis familiaris [2]) was 56%, the IC50 (Rattus norvegicus [3]) was > 10 µM and the Reduction (Canis familiaris [4]) was 51%. For the same molecule, the Reduction (Canis familiaris [5]) was 47%, the Reduction (Canis familiaris [6]) was 53% and the IC50 (Rattus norvegicus [7]) was > 10 µM. For the same molecule, the ED50 (Canis familiaris [8]) was 12 mg/kg and the IC50 (Rattus norvegicus [9]) was > 10 µM.
`CCN(CC)C(C)C(=O)c1ccccc1.Cl` (configuration not stated) [DIETHYLPROPION HYDROCHLORIDE] was tested, and the Increase (Canis familiaris [10]) was 5%, the Reduction (Canis familiaris [11]) was 86% and the ED50 (Canis familiaris [8]) was 2 mg/kg.
